For series [1], the species on record is Homo sapiens. In words: Stabilization of c-Myc G-quadruplex DNA in human SiHa cells assessed as inhibition of c-Myc mRNA level at 1.25 to 5 uM after 6 hrs by RT-PCR method. In kind it is cell-based. Summed up:
(§1)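 SiHa cells (2.0×10^5) dosed 6 h; total RNA reverse-transcribed with oligo dT18 primer and M-MLV (42 °C 1 h, 85 °C 5 min); PCR 95 °C 5 min then 30 cycles (95 °C 30 s, 58 °C 30 s, 72 °C 40 s); products checked on agarose gel.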

Series [2] in a line: Stabilization of antiparallel HRAS G-quadruplex DNA (unknown origin) assessed as effect on melting temperature at 15 uM by circular dichroism spectroscopic assay. In kind it is ADME. Summed up:
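CD melting of 3 µM annealed G-quadruplex with or without 15 µM ligand in 10 mM Tris-HCl pH 7.2 with 2 mM KCl (50 mM KCl for htg22 and HRAS); read every 5 °C over 25–95 °C, heating 1 °C/min.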
(In general: Circular dichroism is widely used to follow secondary structure.)

Series [3] is described as follows: Binding affinity to KRAS promoter G-quadruplex DNA (unknown origin) after 1 min by fluorescence titration method. In kind it is ADME. Summed up:
(§2)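 Oligonucleotide stock added stepwise to fixed-concentration compound in 10 mM Tris-HCl pH 7.2, 100 mM KCl; equilibrated ≥1 min after each addition, emission read with excitation at 350 nm. KD from fitting titration data to the Benesi–Hildebrand equation; 1:1 stoichiometry checked by Job plot.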

Series [4] can be described thus: Binding affinity to up to 10 uM hybrid telomeric htg22 G-quadruplex DNA (unknown origin) at 1 uM after 1 min by fluorescence spectroscopic analysis. Type of series: ADME. Put shortly:
as §2

Series [5] can be described thus: Stabilization of RET G-quadruplex DNA in human SiHa cells assessed as effect on RET mRNA level at 1.25 to 5 uM fter 6 hrs by RT-PCR method. In kind it is ADME, cell-based. Summed up: as §1
A short description of series [6]: Binding affinity to BCL2 promoter G-quadruplex DNA (unknown origin) after 1 min by fluorescence titration method. In kind it is ADME. Put shortly:
as §2

In a further series the test system is BJ. Kind of series: Cytotoxicity against human BJ cells assessed as reduction in cell viability after 24 hrs by MTT assay. In kind it is cell-based. Summed up:
(§3)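 Cells seeded at 5.0×10^3 per well, exposed to compound for 24 h; MTT (2.5 mg/mL) added for 4 h, formazan dissolved in DMSO, OD read at 570 nm. Triplicate; IC50 from curves of mean OD against concentration.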
On the technique in general: Formazan colour is commonly taken as a measure of viable cells.

The species named for series [7] is Homo sapiens. Kind of series: Stabilization of c-Myc G-quadruplex DNA in human SiHa cells assessed as decrease in c-Myc protein expression at 1.25 to 5 uM after 24 hrs by Western blot method. Type of series: cell-based. Summed up: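 SiHa cells (2.0×10^5) exposed 24 h, lysed at 4 °C; 30 µg protein per lane on 10% SDS-PAGE, transferred to nitrocellulose, milk-blocked, primary antibody overnight at 4 °C, HRP secondary 2 h at room temperature.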
In general terms: Immunoblotting shows a protein as a band on a membrane.

Series [8] can be described thus: Binding affinity to 1 uM PDGFA promoter G-quadruplex DNA (unknown origin) at 1 uM after 1 min by fluorescence spectroscopic analysis. In kind it is ADME. Put shortly:
(§4)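 Fluorescence emission spectra of 1 µM compound mixed with 1 µM pre-annealed oligonucleotide (G-quadruplexes folded in 100 mM KCl by heating to 95 °C for 5 min, slow cooling), in Tris-HCl buffer.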

Series [9] can be described thus: Binding affinity to 1 uM C-KIT1 promoter G-quadruplex DNA (unknown origin) at 1 uM after 1 min by fluorescence spectroscopic analysis. In kind it is ADME. Put shortly:
as §4

A short description of series [10]: Stabilization of PDGFA G-quadruplex DNA in human SiHa cells assessed as effect on PDGFA mRNA level at 1.25 to 5 uM fter 6 hrs by RT-PCR method. In kind it is ADME, cell-based. Summed up: (§5)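 SiHa cells (2.0×10^5 per well) treated 6 h; total RNA (2 µg) reverse-transcribed with oligo dT18 and M-MLV at 42 °C for 1 h, 85 °C for 5 min; PCR: 95 °C 5 min, then 30 cycles of 95 °C 30 s, 58 °C 30 s, 72 °C 40 s; products checked on agarose gel.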

The test system of series [11] is SiHa. In words: Cytotoxicity against human SiHa cells assessed as cell growth inhibition at 1.2 to 3 uM after 130 hrs by RTCA assay. Type of series: functional, cell-based. Put shortly: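 Cells seeded at 2000 per well on impedance plates, settled 20 min at room temperature, profiled 24 h; medium then replaced with compound-containing medium and cells monitored to 130 h total. Cell index normalized to 1.0 at the time point just before compound addition.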

Series [12] has as its system SiHa. Kind of series: Antitumor activity against human SiHa cells xenografted in nude BALB/c mouse assessed as tumor growth inhibition at 5 to 20 mg,kg, ip administered every other day for 24 days. Type of series: functional, organism-based. The note with it: TDE = time-dependent effect. Summed up:
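BALB/c nude mice (5 weeks old) given 1×10^7 SiHa cells subcutaneously in right flank; at ~50 mm3 tumor volume, randomized (10 per group) and dosed intraperitoneally every other day for 24 days; controls got equal-volume saline. Caliper volume as 1/2 × length × width2; tumors weighed at end; inhibition rate = (1 − mean treated tumor weight/mean control tumor weight) × 100%.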

A short description of series [13]: Binding affinity to 1 uM BCL2 promoter G-quadruplex DNA (unknown origin) at 1 uM after 1 min by fluorescence spectroscopic analysis. In kind it is ADME. Summed up: as §4
Series [14] can be described thus: Stabilization of HRAS G-quadruplex DNA in human SiHa cells assessed as effect on HRAS mRNA level at 1.25 to 5 uM fter 6 hrs by RT-PCR method. Type of series: ADME, cell-based. Put shortly: as §5
Series [15] has as its system Mus musculus. In words: Toxicity in nude BALB/c mouse xenografted with human SiHa cells assessed as viscera weight reduction at 5 to 20 mg/kg, ip administered every other day for 24 days. In kind it is organism-based. To be noted: in vivo, 576 h. Put shortly: (§6)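 BALB/c nude mice, 5 weeks old, implanted subcutaneously in right flank with 1×10^7 SiHa cells; at ~50 mm3 tumor, 10 per group dosed ip every other day for 24 days, saline control; body weight measured daily, viscera weighed at sacrifice; mean ± SEM, Student's t test versus saline.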

Series [16] relates to Mus musculus. Kind of series: Toxicity in nude BALB/c mouse xenografted with human SiHa cells assessed as body weight reduction at 5 to 20 mg/kg, ip administered every other day for 24 days. The note with it: in vivo, 576 h. In kind it is organism-based. Summed up:
as §6

The subject of series [17] is SiHa. In words: Induction of cell cycle arrest in human SiHa cells assessed as upregulation of p27 protein levels after 24 hrs by Western blot analysis. In kind it is functional, cell-based. Summed up:
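SiHa cells (2.0×10^5 per well) treated 24 h, lysed at 4 °C for 30 min, supernatant cleared at 15,000 rpm; protein measured by BCA, 30 µg resolved on 10% SDS-PAGE, transferred to nitrocellulose, blocked in 5% milk/TBS-Tween 1 h, primary antibodies overnight at 4 °C, HRP secondaries 2 h at room temperature.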

Series [18] is described as follows: Cytotoxicity against mouse primary mesangial cells assessed as reduction in cell viability after 24 hrs by MTT assay. In kind it is cell-based. Put shortly:
as §3

The species entered for series [19] is Homo sapiens. Kind of series: Stabilization of c-Myc promoter G-quadruplex DNA in human CA46 cells assessed as effect on exon 2 transcriptional level at 1.25 to 5 uM after 6 hrs by RT-PCR analysis. Type of series: cell-based. Put shortly: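 RAJI and CA46 cells treated 6 h over a concentration range; total RNA reverse-transcribed (oligo dT18, M-MLV, 42 °C 1 h then 85 °C 5 min); exon 1 and exon 2 amplified by real-time PCR with exon-specific primers, products run on 1% agarose gel; three repeats.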

The source made the active and inactive calls. The rule behind the calls is not given here.

Consider `CCn1c2ccccc2c2cc(-c3nc(-c4ccc(N5CCN(C)CC5)cc4)c(-c4ccc(N5CCN(C)CC5)cc4)n3-c3ccc(OC)cc3)ccc21`, for which the inhibition result in the series filed under Homo sapiens [1] is “Active”. Also, the Activity entry in series [2], in series [4], in [5], in [8], in [9] and in series [10] was “Not Active” throughout. Moreover, the Activity result in series [13] was “Not Active”; in series [14], “Not Active”; in the series on Mus musculus [15] it was “Non-Toxic”; in the series with Mus musculus [16], “Non-Toxic”; in the series with SiHa [17], “Dose-dependent effect”. Moreover, the Kd – broadly, the constant that tells how readily two partners part at equilibrium – was 1 µM in series [3] and 0.8 µM in series [6]. The IC50 (in general, the midpoint of a concentration-inhibition curve) came out at 15.9 µM with BJ and 15.6 µM in [18]. In the series filed under Homo sapiens [7], the outcome was Active. For the same compound, the “growth inhibition (GI)” value in the series on SiHa [11] is “Active”. Further, in the series with SiHa [12], the TGI entry is “Tde”. In addition, in the series listed under Homo sapiens [19], the outcome was inactive.

Values taken from ChEMBL document CHEMBL4033789, “Discovery of a New Four-Leaf Clover-Like Ligand as a Potent c-MYC Transcription Inhibitor Specifically Targeting the Promoter G-Quadruplex” (J Med Chem, 2018).
